The source of these data is ChEMBL document CHEMBL1155343, “Discovery of N-(3-(morpholinomethyl)-phenyl)-amides as potent and selective CB2 agonists” (Bioorg Med Chem Lett, 2009).

For one data set, the target named is Cannabinoid receptor 1 (Homo sapiens, UniProt P21554). The data set is described as follows: Displacement of [3H]CP-55940 from human CB1 receptor expressed in CHO cells. It is filed as cell-based. The procedure, abridged: (§1)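 Ki values are geometric means of at least three separate determinations. Selectivity is expressed as the ratio of the CB1 Ki to the CB2 Ki.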
Sequence of Cannabinoid receptor 1 (P21554 whole entry): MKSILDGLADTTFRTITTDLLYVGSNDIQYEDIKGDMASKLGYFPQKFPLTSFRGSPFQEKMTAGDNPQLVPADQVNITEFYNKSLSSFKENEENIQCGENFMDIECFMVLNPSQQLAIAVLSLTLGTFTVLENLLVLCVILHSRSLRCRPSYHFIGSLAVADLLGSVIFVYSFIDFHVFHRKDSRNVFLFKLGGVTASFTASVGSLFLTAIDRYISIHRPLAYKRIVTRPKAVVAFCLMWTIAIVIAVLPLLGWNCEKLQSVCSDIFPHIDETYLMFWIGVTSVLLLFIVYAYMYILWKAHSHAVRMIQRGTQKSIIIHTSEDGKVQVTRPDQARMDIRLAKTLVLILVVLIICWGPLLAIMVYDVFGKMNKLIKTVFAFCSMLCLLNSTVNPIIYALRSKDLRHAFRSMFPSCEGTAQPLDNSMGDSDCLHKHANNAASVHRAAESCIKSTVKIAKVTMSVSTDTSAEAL
A general note: Loss of bound radioactivity is the signal in a displacement assay; it reports binding, not function.

In data set [1] the target is T1, Cannabinoid receptor 2 (Homo sapiens, UniProt P34972). The data set is described as follows: Displacement of [3H]CP-55940 from human CB2 receptor expressed in CHO cells. The class given is cell-based. Put shortly: as §1
T1 sequence (P34972 whole entry): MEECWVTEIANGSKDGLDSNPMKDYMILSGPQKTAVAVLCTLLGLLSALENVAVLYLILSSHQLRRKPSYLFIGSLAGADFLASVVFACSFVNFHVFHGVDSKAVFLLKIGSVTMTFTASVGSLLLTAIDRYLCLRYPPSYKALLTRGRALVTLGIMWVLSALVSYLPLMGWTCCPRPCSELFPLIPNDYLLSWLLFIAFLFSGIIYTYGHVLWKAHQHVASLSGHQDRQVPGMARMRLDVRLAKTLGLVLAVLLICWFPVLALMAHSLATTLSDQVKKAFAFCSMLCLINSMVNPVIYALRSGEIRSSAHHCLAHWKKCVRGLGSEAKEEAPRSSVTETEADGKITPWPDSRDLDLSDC
Data set [2] has as its target T1, Cannabinoid receptor 2. The data set is described as follows: Agonist activity at human CB2 receptor expressed in CHO cells by [35S]GTPgammaS binding assay. The class given is functional, cell-based. Put shortly: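 [35S]GTPγS binding with membranes from transfected CHO cells expressing CB2. EC50 values are geometric means of at least three separate determinations.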
A general note: GTPγS is a poorly hydrolysed GTP analogue; its binding reports G protein activation.

A short description of data set [3]: Metabolic stability in rat liver microsomes after 30 mins. The class given is ADME, Microsome. To be noted: read-out: Stability. The procedure, abridged:
(§2)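 Compounds incubated with liver microsomes for 30 min. Read-out is percent of parent compound remaining.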

A short description of data set [4]: Metabolic stability in human liver microsomes after 30 mins. The class given is ADME, Microsome. As to conditions: read-out: Stability. The procedure, abridged: as §2
Background: Liver microsomes are vesicles of endoplasmic reticulum, rich in cytochrome P450 enzymes.

The species named for the next data set is Homo sapiens. The data set is described as follows: Selectivity ratio, Ki for human CB1 receptor to Ki for human CB2 receptor. The procedure, abridged: as §1
Data set [5] relates to Mus musculus. The data set is described as follows: Toxicity in mouse hind paw incision model assessed as behavioral effects at 3 mg/kg, ip. It is filed as organism-based. Further details: dose 3 mg/kg, route intraperitoneal. To be noted: in vivo.
Data set [6] deals with Mus musculus. The data set is described as follows: Antiallodynic activity in mouse hind paw incision model of post-operative pain assessed as hind paw withdrawal threshold at 10 mg/kg, ip. The class given is functional, organism-based. Also on record: dose 10 mg/kg.
The test system of data set [7] is Mus musculus. Kind of data set: Antiallodynic activity in mouse hind paw incision model of post-operative pain assessed as hind paw withdrawal threshold at 3 mg/kg, ip. The class given is functional, organism-based. Also on record: dose 3 mg/kg.
The subject of data set [8] is Mus musculus. Kind of data set: Antiallodynic activity in po dosed mouse hind paw incision model of post-operative pain assessed as hind paw withdrawal threshold. The class given is functional, organism-based.
Data set [9] relates to Mus musculus. Kind of data set: Toxicity in mouse hind paw incision model assessed as behavioral effects at 10 mg/kg, ip. The class given is organism-based. Also on record: dose 10 mg/kg, route intraperitoneal. As to conditions: in vivo.

Entries after “also recorded” stand apart in the source; their conditions may differ. Activity calls are given as the source filed them.

As usually defined, the Ki is the equilibrium dissociation constant of an inhibitor or competing ligand from its target. As a reminder, the EC50 is the concentration needed to bring the measured effect to its halfway point. The low end stands for greater potency, the high end for weaker potency. Take `Cc1c(CN2CCOCC2)cc(NC(=O)C2CCCCC2C)cc1C(F)(F)F` (configuration not stated): the Ki at Cannabinoid receptor 1 worked out at 110 nM; on Cannabinoid receptor 2 [1], 17 nM. Moreover, the 50% effective concentration (EC50) on Cannabinoid receptor 2 [2] was found to be 42 nM. For the same compound, the remaining at 0.5 h in [3] and in data set [4] was 2% each time. For the same compound, in the data set listed under Homo sapiens, the Ratio Ki was 6.5.
As for `Cc1ccc(C(=O)NC2C(C)(C)[C@@H]3CC[C@@]2(C)C3)cc1CCC(=O)N1CCOCC1` (some centres not stated), the Ki on Cannabinoid receptor 1 turned out to be 1700 nM; on Cannabinoid receptor 2 [1] it was 83 nM. Besides, the Ratio Ki in the data set listed under Homo sapiens turned out to be 20.
Regarding `Cc1cc(C)c(NC(=O)C2CCCCC2C)cc1CN1CCOCC1` (configuration not stated), the Activity on Cannabinoid receptor 1 is 14%. Further, the affinity at Cannabinoid receptor 2 [1] corresponds to a Ki of 440 nM. At Cannabinoid receptor 2 [2], the midpoint of the response, the EC50, lay at 590 nM. The remaining at 0.5 h was 67% in data set [3] and 49% in data set [4].
`Cc1ccc(NC(=O)C(C)(C(F)(F)F)C(F)(F)F)cc1CN1CCOCC1`: the Ki on Cannabinoid receptor 1 came to 6300 nM; at Cannabinoid receptor 2 [1], 16 nM. This compound also came in with an EC50 on Cannabinoid receptor 2 [2] of 14 nM. For the same compound, the remaining at 0.5 h stood at 0.9% in [3] and 42% in data set [4]. Besides, the Ratio Ki in the data set filed under Homo sapiens was 390.
`CC(C(=O)Nc1ccc2c(c1)C(N1CCOCC1)CCC2)(C(F)(F)F)C(F)(F)F` (single isomer, unassigned): the Ki amounted to 1300 nM on Cannabinoid receptor 1 and 2.3 nM on Cannabinoid receptor 2 [1]. The EC50 at Cannabinoid receptor 2 [2] came out at 3.6 nM.
`CCC(C)(C)C(=O)Nc1cc(CN2CCOCC2)c(C)cc1C`: the Activity on Cannabinoid receptor 1 amounted to 18%. Further, at Cannabinoid receptor 2 [1], the Ki came out at 530 nM. On Cannabinoid receptor 2 [2], this compound came in with an EC50 of 500 nM. The remaining at 0.5 h in data set [3] came out at 42%; in data set [4], 61%.
`Cc1ccc(C(=O)NC2C(C)(C)[C@@H]3CC[C@@]2(C)C3)cc1CCN1CCOCC1` (some centres not stated): the Ki at Cannabinoid receptor 1 turned out to be 1400 nM; on Cannabinoid receptor 2 [1] it was 45 nM. The same compound came in with an EC50 at Cannabinoid receptor 2 [2] of 64 nM. In the data set filed under Homo sapiens, the Ratio Ki worked out at 31.
As for `CC(C(=O)Nc1ccc2c(c1)C(N1CCOCC1)CCC2)(C(F)(F)F)C(F)(F)F` (stereo in doubt; 43), the Ki at Cannabinoid receptor 1 was found to be 3400 nM; at Cannabinoid receptor 2 [1] it was 10 nM. Further, on Cannabinoid receptor 2 [2], a half-maximal effect (EC50) was put at 41 nM.
As to `Cc1ccc(NC(=O)C2CCCCC2C)cc1CN1CCOCC1` (configuration not stated), the inhibition constant (Ki) was found to be 1600 nM at Cannabinoid receptor 1 and 70 nM at Cannabinoid receptor 2 [1]. This compound displayed an EC50 at Cannabinoid receptor 2 [2] of 76 nM. Moreover, the remaining at 0.5 h was 2.2% in data set [3] and 38% in data set [4]. In the data set filed under Homo sapiens, the Ratio Ki was 23.
On to `CN1CC[C@]23c4c5ccc(O)c4O[C@H]2[C@@H](O)C=C[C@H]3[C@H]1C5` [MORPHINE], for which the Activity result in the data set on Mus musculus [5] was “Not Active”.
`CCC(C)(C)C(=O)Nc1ccc(C)c(CN2CCOCC2)c1`: the Activity on Cannabinoid receptor 1 was determined as 4%. The compound further returned an inhibitory constant (Ki) at Cannabinoid receptor 2 [1] of 120 nM. In addition, the EC50 at Cannabinoid receptor 2 [2] was 110 nM. For the same compound, the remaining at 0.5 h in [3] was determined as 29%; in data set [4], 56%.
Consider `Cc1ccc(C(=O)NC2C(C)(C)[C@@H]3CC[C@@]2(C)C3)cc1CCCN1CCOCC1` (some centres not stated), for which the results for the inhibition constant (Ki) at Cannabinoid receptor 1 and on Cannabinoid receptor 2 [1] were 2100 nM and 62 nM, respectively. At Cannabinoid receptor 2 [2], this compound showed an EC50 of 110 nM. Further, the Ratio Ki in the data set filed under Homo sapiens came out at 34.
The corresponding values for `Cc1ccc(C(=O)NC2C(C)(C)[C@@H]3CC[C@@]2(C)C3)cc1CN1CCOCC1` (some centres not stated) are 1100 nM, 19 nM, 42 nM and 58.
Take `Cc1ccc(C(=O)NC2C(C)(C)[C@@H]3CC[C@@]2(C)C3)cc1S(=O)(=O)N1CCOCC1` (some centres not stated): the inhibition constant (Ki) at Cannabinoid receptor 1 amounted to 130 nM; on Cannabinoid receptor 2 [1] it was 3.9 nM. Further, the EC50 on Cannabinoid receptor 2 [2] came out at 6.6 nM. The Ratio Ki in the data set filed under Homo sapiens stood at 31.
With `CC(C(=O)Nc1ccc2c(c1)C(N1CCOCC1)CCC2)(C(F)(F)F)C(F)(F)F` (single isomer, unassigned; enantiomer 2), the Ki is above 5000 nM at Cannabinoid receptor 1 and 120 nM on Cannabinoid receptor 2 [1]. This compound registered an EC50 on Cannabinoid receptor 2 [2] of 72 nM.
For `Cc1cc(F)c(NC(=O)C2CCCCC2C)cc1CN1CCOCC1` (configuration not stated), the Activity at Cannabinoid receptor 1 amounted to 31%. This compound also registered a Ki at Cannabinoid receptor 2 [1] of 37 nM. At Cannabinoid receptor 2 [2], this compound came in with a 50% effective concentration (EC50) of 49 nM. The values for the remaining at 0.5 h in data set [3] and in [4] were 15% and 36%, respectively.
For the compound `Cc1ccc(C(=O)NC2C(C)(C)[C@@H]3CC[C@@]2(C)C3)cc1C(=O)N1CCOCC1` (some centres not stated), the Ki on Cannabinoid receptor 1 is above 5000 nM; at Cannabinoid receptor 2 [1], 1200 nM. Besides, the remaining at 0.5 h in data set [3] came to 26%.
Regarding `CCC(C)(C)C(=O)Nc1cc(CN2CCOCC2)c(C)cc1F`, the Activity on Cannabinoid receptor 1 was determined as 10%. Moreover, the Ki on Cannabinoid receptor 2 [1] is 120 nM. The EC50 on Cannabinoid receptor 2 [2] amounted to 200 nM. The remaining at 0.5 h in [3] is 20%; in data set [4], 57%.
On to `Cc1ccc(C(=O)NC2C3(C)CCC(C3)C2(C)C)cc1CC(=O)N1CCOCC1` (configuration not stated), for which the inhibition constant Ki stood at 3900 nM at Cannabinoid receptor 1 and 700 nM on Cannabinoid receptor 2 [1]. The Ratio Ki in the data set filed under Homo sapiens stood at 5.6.
Consider `Cc1cc(NC(=O)C2CCCCC2C)cc(CN2CCOCC2)c1C` (configuration not stated), for which the inhibition constant (Ki) on Cannabinoid receptor 1 amounted to 540 nM; at Cannabinoid receptor 2 [1] it was 8.6 nM. On Cannabinoid receptor 2 [2], this compound yielded an EC50 of 21 nM. For the same compound, the figures for the remaining at 0.5 h in data set [3] and in data set [4] were 1% and 32%, respectively. Further, the Ratio Ki in the data set filed under Homo sapiens was 63.
In the case of `Cc1ccc(C(=O)NC2C(C)(C)[C@@H]3CC[C@@]2(C)C3)cc1N1CCOCC1` (some centres not stated), the inhibition constant Ki worked out at 9000 nM on Cannabinoid receptor 1 and 300 nM at Cannabinoid receptor 2 [1]. Besides, the Ratio Ki in the data set filed under Homo sapiens came to 30.
For `Cc1cc(NC(=O)C(C)(C(F)(F)F)C(F)(F)F)cc(CN2CCOCC2)c1C`, the Ki at Cannabinoid receptor 1 came out at 500 nM; at Cannabinoid receptor 2 [1] it was 2.7 nM. The compound further came in with an EC50 on Cannabinoid receptor 2 [2] of 5.5 nM. The remaining at 0.5 h in data set [3] turned out to be 3.1%; in data set [4], 31%. In addition, the outcome in the data set on Mus musculus [6] and with Mus musculus [7] was Active. The Ratio Ki in the data set filed under Homo sapiens was determined as 190. The result in the data set on Mus musculus [8] was inactive. In addition, the Activity entry in the data set on Mus musculus [9] is reported as “Non-toxic; also recorded: Not Active”.
